14 compounds from ChEMBL document CHEMBL1128552, “8-Amino-3-benzyl-1,2,4-triazolo[4,3-a]pyrazines. Synthesis and anticonvulsant activity” (J Med Chem, 1995) can be followed below.

For data set [1], the system named is Rattus norvegicus. Put plainly: The compound was tested for anticonvulsant activity against Maximal Electroshock-Induced Seizures(MES) in Wistar male rat, after peroral administration. It is filed as functional. The note with it: po. An outline of the steps:
(§1)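 Male Wistar rats (Charles River), maximal electroshock seizure test. Compounds given as solutions or fine dispersions in water or 0.5% methylcellulose; poorly soluble samples micronized. Initial screen at 25 mg/kg ip. ED50 is the dose protecting 50% against hind-limb extensor component, calculated by Miller–Tainter method. Either four doses with at least 12 animals each (with standard error), or three doses with six animals each.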

Data set [2] deals with Rattus norvegicus. As to the kind of experiment: The compound was tested for anticonvulsant activity against Maximal Electroshock-Induced Seizures(MES) in intraperitoneal administration. The note with it: ip. The data set is classed as functional. An outline of the steps: as §1
Background: Protection in the maximal electroshock model is a classic sign of anticonvulsant action.

Data set [3] in a line: Lipophilicity was measured. The data set is classed as physicochemical. The conditions noted are these: octanol/water.
Data set [4] is described as follows: Dissociation constant was measured. The data set is classed as physicochemical.

Broadly, the ED50 is the dose that gives a 50% effect, or the effect in half of the subjects. Consider `Nc1nccn2c(Cc3ccccc3F)nnc12`, for which the median effective dose (ED50) in the data set on Rattus norvegicus [1] came to 8 mg/kg; with Rattus norvegicus [2], 9 mg/kg.

In the case of `CNc1nccn2c(Cc3cccc(F)c3)nnc12`, the ED50 stood at 20 mg/kg in the data set with Rattus norvegicus [1] and 4 mg/kg in the data set with Rattus norvegicus [2].

The logP is a log measure of how a compound divides between an organic and an aqueous phase. Low values mean a more hydrophilic compound, high ones a more lipophilic compound. Usually pKa stands for the negative logarithm of the acid dissociation constant. A low value points to a stronger acid or weaker base. `CNc1nccn2c(Cc3ccccc3F)nnc12` had a log partition coefficient (logP) in data set [3] of 1.56. Besides, the pKa in data set [4] stood at 4.02. The 50% effective dose (ED50) came to 2.6 mg/kg in the data set with Rattus norvegicus [1] and 5 mg/kg with Rattus norvegicus [2].

The compound `Nc1nccn2c(Cc3ccc(F)cc3)nnc12` showed an ED50 in the data set on Rattus norvegicus [2] greater than 25 mg/kg.

With `CNc1nccn2c(Cc3ccc(F)cc3)nnc12`, it took a dose of 25 mg/kg to reach the 50% effect level with Rattus norvegicus [2] (ED50).

`CNc1nccn2c(Cc3c(F)cccc3F)nnc12`: the median effective dose (ED50) in the data set with Rattus norvegicus [1] is 3 mg/kg; with Rattus norvegicus [2], 2 mg/kg.

Take `Nc1nccn2c(Cc3c(F)cccc3F)nnc12`: the ED50 was 7 mg/kg in the data set with Rattus norvegicus [1] and 4 mg/kg in the data set with Rattus norvegicus [2].

In the case of `Nc1nccn2c(Cc3cc(F)ccc3F)nnc12`, the ED50 is 20 mg/kg with Rattus norvegicus [1] and 7 mg/kg with Rattus norvegicus [2].

As to `CNc1nccn2c(Cc3cc(F)ccc3F)nnc12`, the figures for the ED50 with Rattus norvegicus [1] and with Rattus norvegicus [2] were 10 mg/kg and 4 mg/kg, respectively.

`Nc1nccn2c(Cc3cccc(F)c3)nnc12` returned a median effective dose (ED50) in the data set on Rattus norvegicus [2] greater than 25 mg/kg.

Take `CNc1nccn2c(Cc3ccccc3)nnc12`: the values for the 50% effective dose (ED50) in the data set on Rattus norvegicus [1] and with Rattus norvegicus [2] were 16 mg/kg and 6 mg/kg, respectively.

Consider `Nc1ncnc2c1ncn2Cc1ccccc1F`, for which the ED50 in the data set with Rattus norvegicus [1] is 12 mg/kg; in the data set on Rattus norvegicus [2], 4.5 mg/kg.

Regarding `CNc1ncnc2c1ncn2Cc1ccccc1F` [BW-A78U], in data set [3], the logP stood at 1.86. Also, the pKa in data set [4] came to 3.88. Moreover, the values for the 50% effective dose (ED50) with Rattus norvegicus [1] and with Rattus norvegicus [2] were 2.5 mg/kg and 1.7 mg/kg, respectively.

Take `O=C1NC(=O)C(c2ccccc2)(c2ccccc2)N1` [PHENYTOIN]: the ED50 was found to be 20 mg/kg in the data set on Rattus norvegicus [1] and 10 mg/kg with Rattus norvegicus [2].
